Measurements collected from several papers.
Lines come from different studies, so protocols differ. Converted amounts (≈) assume the structure as drawn.

C[C@H](N)C(=O)Nc1ccccc1/N=c1\cc(-c2ccc3c(c2)OCCO3)oc2c(N)cccc12 has an inhibition of 7.27% (MCF7; cell growth or viability, CCK-8; 1 µM).
For COc1ccc(C2NCCc3cc(O)c(O)cc32)cc1O (centres unmarked), the IC50 was 18.7 µM (DPPH scavenging, absorbance; 30 min, dark).
CCOC(=O)C1=C(CSC2=NCCS2)NC(=O)NC1c1cccc(Cl)c1 (centres unmarked) has an IC50 of 142 µM (DPPH scavenging).
For C#CCON=C1C=CC(=C(C#N)c2ccccc2)C=C1, the MFC was 64 µg/mL (≈ 246 µM) (Candidozyma auris; microbial killing, broth dilution; 48 h).
Oc1cc2c(cc1O)C(CCc1ccccc1)NCC2 (centres unmarked) has an IC50 of 18 µM (DPPH scavenging, absorbance; 30 min, dark).
For CC(=O)ON=C1C=CC(=C(C#N)c2ccccc2)C=C1, the MFC was 16 µg/mL (≈ 60.5 µM) (Candidozyma auris; microbial killing, broth dilution; 48 h).
The inhibition of CS(=O)(=O)NCCC(=O)Nc1ccccc1/N=c1\cc(-c2ccc3nc(N)oc3c2)oc2ccccc12 is reported as 2% (MCF7; cell growth or viability, CCK-8; 1 µM).
With O=C(C[C@@H](C(F)F)n1ccc(F)n1)N1CCC(O)(Cn2cnc3c(cnn3-c3ccc(F)cc3)c2=O)CC1 the viability was 24% (CAPAN-1; cell growth or viability, SRB; 20 µM, 5 days).
COCCC(=O)Nc1ccccc1/N=c1\cc(-c2ccc3c(c2)OCO3)oc2ccccc12 gave an inhibition of 9.24% (MCF7; cell growth or viability, CCK-8; 1 µM).
CCCCCCCCCC1NCCc2cc(O)c(O)cc21 (centres unmarked) has an IC50 of 62 µM (DPPH scavenging, absorbance; 30 min, dark).
With CCON=C1C=CC(=C(C#N)c2ccccc2)C=C1 the MIC was 256 µg/mL (≈ 1020 µM) (Candidozyma auris; microbial growth, broth dilution; 48 h).
C[C@H](N)C(=O)Nc1ccccc1/N=c1\cc(-c2ccc3c(c2)OCCO3)oc2c([N+](=O)[O-])cccc12 has an inhibition of 6.59% (MCF7; cell growth or viability, CCK-8; 1 µM).
CCOC(=O)C1=C(CSC2=NCCS2)NC(=O)NC1c1cccc(F)c1 (centres unmarked) gave an IC50 of 201 µM (DPPH scavenging).
C=CC(=O)ON=C1C=CC(=C(C#N)c2ccccc2)C=C1 gave an MIC of 16 µg/mL (≈ 57.9 µM) (Candidozyma auris; microbial growth, broth dilution; 48 h).
CCOC(=O)C1=C(CSC2=NCCS2)NC(=O)NC1c1ccc(C(C)C)cc1 (centres unmarked) has an IC50 of 190 µM (DPPH scavenging).
C#CCOC(=O)ON=C1C=CC(=C(C#N)c2ccccc2)C=C1 has an MFC of 32 µg/mL (≈ 105 µM) (Candidozyma auris; microbial killing, broth dilution; 48 h).
Oc1cccc(-c2nc(N3CCOCC3)c3oc4ncccc4c3n2)c1 has an inhibition of 13.9% (MCF7; cell growth or viability, CCK-8; 1 µM).
For CCOC(=O)C1=C(CCl)NC(=O)NC1c1ccc(C(C)C)cc1 (centres unmarked), the IC50 was 243 µM (DPPH scavenging).
The IC50 of CCCCCCCCCCCC1NCCc2cc(O)c(O)cc21 (centres unmarked) is reported as 27.9 µM (DPPH scavenging, absorbance; 30 min, dark).
CCOC(=O)C1=C(CCl)NC(=O)NC1c1ccc(F)cc1F (centres unmarked) has an IC50 of 117 µM (DPPH scavenging).
N#CC(=C1C=CC(=NOC(=O)OCc2ccccc2)C=C1)c1ccccc1 gave an MFC of 128 µg/mL (≈ 359 µM) (Candidozyma auris; microbial killing, broth dilution; 48 h).
The IC50 of COc1cccc(C2NCCc3cc(O)c(O)cc32)c1 (centres unmarked) is reported as 18.2 µM (DPPH scavenging, absorbance; 30 min, dark).
CCOC(=O)C1=C(CCl)NC(=O)NC1c1ccc(C)cc1 (centres unmarked) has an IC50 of 235 µM (DPPH scavenging).
